Results as given in ChEMBL document CHEMBL1145734, “A study on the synthesis of antiangiogenic (+)-coronarin A and congeners from (+)-sclareolide” (Bioorg Med Chem Lett, 2003).
Values after ≈ are worked out from the molar mass of the structure shown.

How the values were obtained:
HUVEC [1] = assay: Growth inhibitory activity against human umbilical vein endothelial cells (HUVEC) proliferation using MTT colorimetric method; assay type: functional, cell-based
Outline: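 HUVEC seeded at 10,000 cells/well in growth-factor-containing EGM-2 and left 4 h to adhere. Compounds diluted in medium were added, followed by 72 h incubation at 37 in humidified 5% CO2. Viability was read by MTT colorimetric assay. IC50 came from nonlinear regression.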

HUVEC [2] = assay: Percentage inhibition against growth factor induced tube formation by human umbilical vein endothelial cells (HUVEC) at 10 ug/mL concentration; assay type: functional
Outline: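 HUVEC plated at 5000 cells/well on solidified Matrigel and incubated 16 h at 37 in humidified 5% CO2, with compound at 10 μg/mL, in triplicate. Cells were then stained with toluidine blue in 4% paraformaldehyde and photographed. A blinded observer counted tube branches per well. Inhibition was expressed relative to untreated control.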

Row | Structure (SMILES) | IC50 (HUVEC [1]) | inhibition at 10 µg/mL (HUVEC [2])
1 | CC1(C)CCC[C@]2(C)[C@H]3CC(=O)O[C@]3(C)CC[C@@H]12 | > 50 µg/mL | 
2 | C=C1[C@H](O[Si](C)(C)C(C)(C)C)C[C@H]2C(C)(C)CCC[C@]2(C)[C@H]1/C=C/c1ccoc1 | > 50 µg/mL | 5%
3 | C=C1[C@@H](O[Si](C)(C)C(C)(C)C)C[C@H]2C(C)(C)CCC[C@]2(C)[C@H]1C[C@@H](O)c1ccoc1 | 3.76 µg/mL (≈ 8.69 µM) | 10%
4 | C=C1[C@@H](O)C[C@H]2C(C)(C)CCC[C@]2(C)[C@H]1C[C@@H](O)c1ccoc1 | 15 µg/mL (≈ 47.2 µM) | 0%
5 | C=C1[C@@H](O)C[C@H]2C(C)(C)CCC[C@]2(C)[C@H]1C[C@H](O)c1ccoc1 | 29.7 µg/mL (≈ 93.2 µM) | 10%
6 | C=C1[C@@H](O[Si](C)(C)C(C)(C)C)C[C@H]2C(C)(C)CCC[C@]2(C)[C@H]1/C=C/c1ccoc1 | > 50 µg/mL | 22%
7 | C=C1[C@@H](O[Si](C)(C)C(C)(C)C)C[C@H]2C(C)(C)CCC[C@]2(C)[C@H]1C[C@H](O)c1ccoc1 | 7.71 µg/mL (≈ 17.8 µM) | 20%
8 | C=C1[C@H](O)C[C@H]2C(C)(C)CCC[C@]2(C)[C@H]1/C=C/c1ccoc1 | 3.12 µg/mL (≈ 10.4 µM) | 90%
9 | C=C1[C@@H](O)C[C@H]2C(C)(C)CCC[C@]2(C)[C@H]1/C=C/c1ccoc1 [CORONARIN A] | 4.22 µg/mL (≈ 14 µM) | 55%
10 | C=C[C@](C)(O)CC[C@@H]1[C@@]2(C)CCCC(C)(C)[C@@H]2CC[C@@]1(C)O [SCLAREOL] | > 50 µg/mL | 
